Our source for the cytotoxicity values is ChEMBL document CHEMBL4513216, “Probing the Open Global Health Chemical Diversity Library for Multistage-Active Starting Points for Next-Generation Antimalarials” (ACS Infect Dis, 2020).

The data set can be described thus: Toxicity liver stage against HepG2, at 10uM. Particulars: human, HepG2-A16-CD81EGFP cells; read-out: INHIBITION
On the set-up: test concentration 10 uM, cell line HepG2-A16-CD81EGFP. The class given is cell-based. An outline of the steps:
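Uninfected HepG2-A16-CD81EGFP cells, 3 × 10^3 per well, 1536-well, plated on prespotted compound at 10 μM final, parasite-free screening media added to match infected plates; puromycin 10 μM positive, DMSO 0.5% negative; run in parallel with 48 h PbLuc assay at 37 °C, 5% CO2; viability by CellTiter-Glo luminescence, normalized to controls.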
Consider `CS(=O)(=O)NCc1n[nH]c2c1CCN(C(=O)c1ccsc1)C2`, for which the cytotoxicity at 10 µM came to 4.01%.
As to `Cc1ccc(OC2(C(=O)N(C)Cc3ccoc3)CCNCC2)cc1`, the cytotoxicity at 10 µM was 9.41%.
In the case of `CCOCc1nc2c(c(N3CCN4CCCC4C3)n1)CCNCC2` (stereo not given), the cytotoxicity at 10 µM was 0.394%.
Regarding `Cc1cc(C)n(CC2CN(CC(=O)N3CCC3)CCO2)n1` (stereo not given), the cytotoxicity at 10 µM is -10.7%.
For the compound `O=C(Nc1cccnc1N1CCSCC1)c1ccc2c(c1)CCO2`, the cytotoxicity at 10 µM was -0.678%.
As to `CCc1ncc(CN2CCC(O)(c3ccccc3F)CC2)cn1`, the cytotoxicity at 10 µM was -4.68%.
For the compound `Cc1ccc2oc(C(=O)N3CCCC(n4nc(C)nc4C)C3)cc2n1` (stereo not given), the cytotoxicity at 10 µM is -7.39%.
Then `CS(=O)(=O)CCCN1CCOC2(CCc3ccccc32)C1` (stereo not given), with -5.14%.
For the compound `CC(C)c1noc(C(C)N2CCN(Cc3nc4ccccc4[nH]3)CC2)n1` (stereo not given), the cytotoxicity at 10 µM is -2.16%.
With `Cn1ccnc1CNCCNc1ncc(Cl)cc1Cl` the figure was 0.321%.
With `Nc1nc2c(c(N3CCCC(c4nnc5ccccn45)C3)n1)CCNC2` (stereo not given) the figure was -3.57%.
As for `CC(=O)N1CCCN(Cc2cc(F)cc(Br)c2)CC1`, the cytotoxicity at 10 µM was determined as 7.72%.
Then `COCCN1CCC2(CC1)CC(NC(=O)C(C)C)c1ccccc1O2` (stereo not given), with 3.82%; and `CSCC[C@H](NC(C)=O)c1nc(CCc2ccccc2)n[nH]1`, with 5.08%; and `CCCn1ccnc1CN1CCCC1c1cccc(-n2ccnc2)n1` (stereo not given), with -22.2%.
Regarding `COc1cccc(CC(=O)N2CCc3ncnc(NCCO)c3CC2)c1`, the cytotoxicity at 10 µM is -4.12%.
As for `Cc1nnc2ccc(OCCNS(C)(=O)=O)nn12`, the cytotoxicity at 10 µM was -6.02%.
Then `CS(=O)(=O)NC[C@@H]1OC[C@H]2CN(C(=O)c3ccccc3)CC[C@H]21`, with 10.3%; and `CN(C(=O)c1cc(Cl)c[nH]1)C1CCN(c2ccccn2)CC1`, with -1.49%; and `Cc1ccc(Nc2nccc(C3CCN(C(=O)CN)C3)n2)nc1` (stereo not given), with -18.5%.
With `CS(=O)(=O)c1ccc(-c2c[nH]c([C@@H]3COCCN3)n2)cc1` the figure was 5.29%; with `Cc1cc(N2CCN(C3CCOCC3)CC(C(=O)N(C)C)C2)ncn1` (stereo not given), 3.74%.
Then `O=S(=O)(c1cccs1)N1Cc2nc(CN3CCCC3)oc2C1`, with -118%.
For `CCCN1CCC(c2nc3ccc(-c4ccccc4)cn3n2)CC1`, the cytotoxicity at 10 µM was -129%.
With `CCC(=O)N1CCCC1c1nc(N(C)C)ncc1-c1ccc(Cl)cc1` (stereo not given), the cytotoxicity at 10 µM is 5.82%.
As for `Cc1nc(-c2nc(C(=O)NC3CC3)c3ccccn23)cn1C(C)C`, the cytotoxicity at 10 µM was -103%.
With `CN1CCOCC2(CCCN(C(=O)c3cn(C)cn3)C2)C1` (stereo not given) the figure was 8.47%.
With `O=C(Nc1ccccc1OC1CCOC1)c1cc[nH]n1` (stereo not given) the figure was -1.57%.
`Cc1ccc(CN2CC[C@@H]3[C@H]2CCC(=O)N3Cc2ccncc2)s1`: the cytotoxicity at 10 µM is -65.6%.
Consider `CC(C)Cc1noc(C2CCCCN2C(=O)CCc2cnn(C)c2)n1` (stereo not given), for which the cytotoxicity at 10 µM is 3.6%.
Then `COCc1noc(-c2ccc(N3CCC[C@H]3CO)nc2)n1`, with -8.26%; and `CCCc1n[nH]c(C2CN(C(=O)CCn3cc(C)cn3)CCO2)n1` (stereo not given), with 10.3%; and `COc1cc(NCc2ccncc2)c(-c2nn[nH]n2)cc1OC`, with 7.91%.
Then `NC(=O)c1cccc(CCNCc2cnc(-c3cccs3)s2)c1`, with 2.49%.
Turning to `COCCC1COC2(CCN(C(=O)c3ccco3)CC2)C1` (stereo not given), the cytotoxicity at 10 µM came out at 3.63%.
`Cc1nn(C)c(N2CCOCC2)c1CNCc1ccnn1C`: the cytotoxicity at 10 µM is -1.66%.
Take `CNC(=O)c1ccc(C2CN(C(=O)c3cncs3)CCO2)nc1` (stereo not given): the cytotoxicity at 10 µM is -2.7%.
As to `OCCN(Cc1cccnc1)c1ccc(Br)cn1`, the cytotoxicity at 10 µM amounted to 21.4%.
With `CCOCCC(=O)Nc1cc(C(N)=O)ccc1N1CCCC(C)C1` (stereo not given), the cytotoxicity at 10 µM was -43%.
Regarding `Cc1ccc(NC2CCN(C(=O)c3ccc(Cl)cc3F)CC2)nn1`, the cytotoxicity at 10 µM was -17.7%.
